Experimental data published in ChEMBL document CHEMBL4033696, “Repurposing of Proton Pump Inhibitors as first identified small molecule inhibitors of endo-β-N-acetylglucosaminidase (ENGase) for the treatment of NGLY1 deficiency, a rare genetic disease” (Bioorg Med Chem Lett, 2017).
Active and inactive are the calls of the source. The rule behind the calls is not given here. Residues, ends and D or L forms follow the SMILES beside them. *: point of attachment. Cbz = O=C(OCc1ccccc1)*

Target: T1, Cytosolic endo-beta-N-acetylglucosaminidase (Homo sapiens) (UniProt Q8NFI3)
T1 sequence (whole entry): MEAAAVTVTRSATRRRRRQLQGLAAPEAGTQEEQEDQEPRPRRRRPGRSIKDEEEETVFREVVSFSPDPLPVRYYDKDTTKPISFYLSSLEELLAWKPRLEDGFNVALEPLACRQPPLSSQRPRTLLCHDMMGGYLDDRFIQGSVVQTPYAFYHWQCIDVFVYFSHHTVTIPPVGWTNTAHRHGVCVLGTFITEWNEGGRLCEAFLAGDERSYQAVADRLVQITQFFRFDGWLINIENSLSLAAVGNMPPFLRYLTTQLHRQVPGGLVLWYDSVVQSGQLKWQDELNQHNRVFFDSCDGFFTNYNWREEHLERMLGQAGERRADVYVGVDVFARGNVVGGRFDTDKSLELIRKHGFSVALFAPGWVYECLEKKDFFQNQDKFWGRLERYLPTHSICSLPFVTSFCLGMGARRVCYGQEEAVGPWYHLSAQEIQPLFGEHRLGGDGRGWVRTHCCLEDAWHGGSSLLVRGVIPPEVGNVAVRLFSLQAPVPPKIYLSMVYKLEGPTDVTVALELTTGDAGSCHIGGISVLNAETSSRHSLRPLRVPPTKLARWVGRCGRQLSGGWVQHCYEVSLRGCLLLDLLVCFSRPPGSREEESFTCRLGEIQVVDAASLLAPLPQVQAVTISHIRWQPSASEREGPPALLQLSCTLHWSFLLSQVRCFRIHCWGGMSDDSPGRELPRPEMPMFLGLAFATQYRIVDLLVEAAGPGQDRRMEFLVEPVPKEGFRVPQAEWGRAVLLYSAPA
Test: Inhibition of recombinant human C-MYC/DDK-tagged ENGase expressed in HEK293T cells at 100 uM using heat inactivated bovine ribonuclease B as substrate pretreated for 15 mins followed by substrate addition after 90 mins by SDS-PAGE analysis
Conditions: HEK-293T
Summary of the method: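 Recombinant human ENGase incubated with ribonuclease B substrate and test compound at 100 μM as a single-concentration screen. Reactions were then heat-inactivated and resolved on 12% SDS-PAGE as an electrophoretic mobility shift assay. Bands were stained with Coomassie blue R-250 and quantified by densitometry.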

SMILES | inhibition
CCNC1=N[C@H]2[C@H](O)[C@@H](O)[C@H](CO)O[C@H]2S1 | inactive
CC(=O)Nc1nnc(S(N)(=O)=O)s1 | inactive
CC(C)C[C@H](NC(=O)CNC(=O)c1cc(Cl)ccc1Cl)B(O)O | inactive
CN1CCc2nc(C(=O)N[C@@H]3C[C@@H](C(=O)N(C)C)CC[C@@H]3NC(=O)C(=O)Nc3ccc(Cl)cn3)sc2C1 | inactive
CNCC[C@@H](Oc1ccccc1C)c1ccccc1 | inactive
Clc1cccc(Cl)c1NC1=NCCN1 | inactive
N=C(N)NC(=O)Cc1c(Cl)cccc1Cl | inactive
CC(C)C[C@@H](C=O)NC(=O)[C@H](CC(C)C)NC(=O)[C@H](CC(C)C)NC(=O)OCc1ccccc1 (Cbz-Leu-Leu-Leu-aldehyde) | inactive

Target: T2, Cytosolic endo-beta-N-acetylglucosaminidase (Homo sapiens, UniProt Q8NFI3)
T2 sequence (Q8NFI3 whole entry): T1 sequence (whole entry)
Test: (§1) Inhibition of recombinant human C-MYC/DDK-tagged ENGase expressed in HEK293T cells using heat inactivated bovine ribonuclease B as substrate pretreated for 15 mins followed by substrate addition after 90 mins by SDS-PAGE analysis
Parameters: species or system HEK-293T
Conditions: not given
Summary of the method: (§2)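 Electrophoretic mobility shift assay: recombinant human ENGase with ribonuclease B and inhibitor at various concentrations, heat-inactivated, run on 12% SDS-PAGE, Coomassie R-250 staining, band densitometry. IC50 came either from 8-dose curves in three independent experiments or was estimated from four concentrations in two independent experiments.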

SMILES | IC50
COc1ccc2[nH]c([S+]([O-])Cc3ncc(C)c(OC)c3C)nc2c1 (stereo not given) [OMEPRAZOLE] | 25 µM
COCCCOc1ccnc(C[S+]([O-])c2nc3ccccc3[nH]2)c1C (stereo not given) [RABEPRAZOLE] | 4.47 µM
Cc1c(OCC(F)(F)F)ccnc1C[S+]([O-])c1nc2ccccc2[nH]1 (stereo not given) [LANSOPRAZOLE] | 24.4 µM
Cc1c(OCC(F)(F)F)ccnc1C[S@@+]([O-])c1nc2ccccc2[nH]1 [DEXLANSOPRAZOLE] | 25 µM
COc1ccc2[nH]c([S+]([O-])Cc3ncc(C)c(OC)c3C)nc2n1 (stereo not given) [TENATOPRAZOLE] | 20 µM

Target: T1, Cytosolic endo-beta-N-acetylglucosaminidase (Homo sapiens)
Test: as §1
Conditions: HEK-293T
Summary of the method: as §2

SMILES | inhibition
COc1ccc2[nH]c([S@@+]([O-])Cc3ncc(C)c(OC)c3C)nc2c1 | inactive
COc1ccnc(C[S+]([O-])c2nc3cc(OC(F)F)ccc3[nH]2)c1OC (stereo not given) | inactive
